{"source": "ChEMBL document CHEMBL1156239", "about": "“Synthesis, anticonvulsant and antimicrobial activities of some new 2-acetylnaphthalene derivatives” (Bioorg Med Chem, 2010)", "key": {"Rattus norvegicus [1]": {"tested_on": "Rattus norvegicus", "experiment": "Anticonvulsant activity in Sprague-Dawley rat assessed as inhibition of maximal electroshock-induced seizures at 30 mg/kg, po after 2 hrs", "format": "functional, organism-based", "design": "dose 30 mg/kg", "outline": "(§1)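 Male albino Sprague-Dawley rats (105–130 g) given a single oral 30 mg/kg dose suspended in 0.5% methylcellulose; MES (60 Hz, 150 mA, 0.2 s, tetracaine-anesthetized eyes) at 0.25, 0.5, 1, 2 and 4 h; 4 rats per time point; scored protected/tested.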"}, "Mus musculus [2]": {"tested_on": "Mus musculus", "experiment": "Neurotoxicity in CF1 mouse assessed as ability to grasp rotarod at 300 mg/kg, ip after 4 hrs by rotarod test", "format": "toxicity, organism-based", "design": "dose 300 mg/kg, route intraperitoneal", "details": "in vivo", "outline": "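Male albino CF#1 mice (18–25.5 g), free access to food and water except during testing, under NINDS Anticonvulsant Screening Program procedures. Compounds were suspended in 0.5% methylcellulose and given ip. Neurotoxicity was scored by rotarod 0.5 h and 4 h after dosing, at screening doses of 30, 100 or 300 mg/kg. Results are reported as affected/tested animals.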"}, "Rattus norvegicus [3]": {"tested_on": "Rattus norvegicus", "experiment": "Neurotoxicity in Sprague-Dawley rat at 30 mg/kg, po after 0.25 hrs by rotarod test", "format": "toxicity, organism-based", "design": "dose 30 mg/kg, route oral", "details": "in vivo"}, "Rattus norvegicus [4]": {"tested_on": "Rattus norvegicus", "experiment": "Neurotoxicity in Sprague-Dawley rat at 30 mg/kg, ip after 2 hrs by rotarod test", "format": "toxicity, organism-based", "design": "dose 30 mg/kg, route intraperitoneal", "details": "in vivo"}, "Mus musculus [5]": {"tested_on": "Mus musculus", "experiment": "Neurotoxicity in CF1 mouse at 30 mg/kg, ip after 4 hrs by rotarod test", "format": "toxicity, organism-based", "design": "dose 30 mg/kg, route intraperitoneal", "details": "in vivo", "outline": "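Male albino CF#1 mice (18–25.5 g) dosed ip with compound suspended in 0.5% methylcellulose, 0.5 h or 4 h before testing; neurotoxicity assessed by rotarod, scored as number toxic/number tested.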"}, "Rattus norvegicus [6]": {"tested_on": "Rattus norvegicus", "experiment": "Neurotoxicity in Sprague-Dawley rat assessed as time to peak effect at 50 mg/kg, ip after 2 to 6 hrs by rotarod test", "format": "toxicity, organism-based", "design": "dose 50 mg/kg, route intraperitoneal", "details": "in vivo"}, "Mus musculus [7]": {"tested_on": "Mus musculus", "experiment": "Neurotoxicity in CF1 mouse assessed as time to peak effect muscle spasms at 150 mg/kg, ip by rotarod test", "format": "toxicity, organism-based, Muscle tissue", "design": "dose 150 mg/kg, route intraperitoneal", "details": "in vivo"}, "Rattus norvegicus [8]": {"tested_on": "Rattus norvegicus", "experiment": "Neurotoxicity in Sprague-Dawley rat at 30 mg/kg, po after 0.5 hrs by rotarod test", "format": "toxicity, organism-based", "design": "dose 30 mg/kg, route oral", "details": "in vivo"}, "Mus musculus [9]": {"tested_on": "Mus musculus", "experiment": "Anticonvulsant activity in CF1 mouse assessed as inhibition of maximal electroshock-induced seizures at 30 mg/kg, ip after 4 hrs", "format": "functional, organism-based", "design": "dose 30 mg/kg", "outline": "(§2)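 Male albino CF#1 mice (18–25.5 g), compound suspended in 0.5% methylcellulose, given ip 0.5 h or 4 h before test. Eyes treated with 0.5% tetracaine HCl in saline; corneal-type MES at 60 Hz, 50 mA for 0.2 s; protection scored as animals protected/tested.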"}, "Candida parapsilosis": {"tested_on": "Candida parapsilosis", "experiment": "Antifungal activity against Candida parapsilosis ATCC 22019 after 48 hrs by broth microdilution method", "format": "functional", "details": "Lodderomyces parapsilosis, ATCC 22019, 48 h"}, "Mus musculus [10]": {"tested_on": "Mus musculus", "experiment": "Anticonvulsant activity in CF1 mouse assessed as time to peak effect for inhibition of maximal electroshock-induced seizures at 70 mg/kg, ip", "format": "functional", "details": "route intraperitoneal"}, "Mus musculus [11]": {"tested_on": "Mus musculus", "experiment": "Anticonvulsant activity in ip dosed CF1 mouse assessed as inhibition of ScM-induced seizures after 5 hrs", "format": "functional"}, "Mus musculus [12]": {"tested_on": "Mus musculus", "experiment": "Anticonvulsant activity in CF1 mouse assessed as inhibition of maximal electroshock-induced seizures at 300 mg/kg, ip after 0.5 hrs", "format": "functional, organism-based", "design": "dose 300 mg/kg", "outline": "as §2"}, "Rattus norvegicus [13]": {"tested_on": "Rattus norvegicus", "experiment": "Anticonvulsant activity in Sprague-Dawley rat assessed as inhibition of maximal electroshock-induced seizures at 30 mg/kg, po after 1 hr", "format": "functional, organism-based", "design": "dose 30 mg/kg", "outline": "as §1"}, "Pseudomonas aeruginosa": {"tested_on": "Pseudomonas aeruginosa", "experiment": "Antibacterial activity against Pseudomonas aeruginosa ATCC 27853 after 24 hrs by broth microdilution method", "format": "functional", "details": "ATCC 27853, 24 h", "outline": "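Broth microdilution in Mueller Hinton broth; compound stocks in DMSO, diluted into test medium. Plates incubated at 35 °C and read visually after 24 h. MIC taken as lowest concentration preventing visible growth. Ampicillin reference.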"}}, "note": "Calls of active or inactive are those of the source. The rule behind the calls is not given here.", "data": [{"smiles": "CC(C)CC(=O)OC(Cn1ccnc1)c1ccc2ccccc2c1", "note": "(stereo not given)", "values": [{"measurement": "inhibition", "setting": "Rattus norvegicus [1]", "value": "inactive"}, {"measurement": "Activity", "setting": "Mus musculus [2]", "value": "Toxic"}, {"measurement": "Activity", "setting": "Rattus norvegicus [3]", "value": "Non-toxic"}, {"measurement": "Activity", "setting": "Rattus norvegicus [4]", "value": "Non-toxic"}, {"measurement": "Activity", "setting": "Mus musculus [5]", "value": "Non-toxic"}, {"measurement": "Activity", "setting": "Rattus norvegicus [6]", "value": "Non-toxic"}, {"measurement": "Time", "setting": "Mus musculus [7]", "value": 0.25, "unit": "h"}, {"measurement": "Activity", "setting": "Rattus norvegicus [8]", "value": "Non-toxic"}, {"measurement": "inhibition", "setting": "Mus musculus [9]", "value": "inactive"}, {"measurement": "MIC", "setting": "Candida parapsilosis", "value": 64, "unit": "µg/mL"}, {"measurement": "Time", "setting": "Mus musculus [10]", "value": 0.5, "unit": "h"}, {"measurement": "ED50", "setting": "Mus musculus [11]", "value": "> 138", "unit": "mg/kg"}, {"measurement": "inhibition", "setting": "Mus musculus [12]", "value": "Active"}, {"measurement": "inhibition", "setting": "Rattus norvegicus [13]", "value": "inactive"}, {"measurement": "MIC", "setting": "Pseudomonas aeruginosa", "value": "> 1020", "unit": "µg/mL"}]}]}
